Reference: publication PMC5600292 (Biochimica et biophysica acta, 2017)

Key:
Assay type in all cases: biochemical
[1] = biological target: human recombinant thrombin L99A (Homo sapiens, UniProt P00734, L459A); assay: HPLC-based kinetic assay of FXIII AP hydrolysis, L99A thrombin
How it was run: (§1)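 Synthetic Ac-/-NH2 FXIII (28–41) AP peptides (V34, L34, F34, W34, Y34) were used at 75–2500 µM final in 50 mM H3PO4, 100 mM NaCl, 0.1% PEG, pH 7.4, 25 °C. Recombinant human thrombin (6 nM–1 µM) started the reaction; aliquots were quenched with 12.5% H3PO4, keeping hydrolysis below 17% in 30 min. The (28–37) product was quantified by RP-HPLC against calibration curves. Initial velocities were fitted to V = Vmax/(1+Km/[S]), kcat taken from thrombin concentration, in triplicate.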

[2] = biological target: human recombinant thrombin wild-type (WT) (Homo sapiens, UniProt P00734); assay: HPLC-based kinetic assay of thrombin-catalyzed hydrolysis of FXIII; conditions: WT IIa, pH 7.4, 25 °C, average of at least three independent experiments ± SEM
How it was run: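 Recombinant human thrombin hydrolysed acetylated, amidated FXIII (28–41) activation peptides with V, L, F, W or Y at position 34 (final 75–2500 µM). Reactions ran at 25 °C in 50 mM H3PO4, 100 mM NaCl, 0.1% PEG, pH 7.4, with 6 nM–1 µM thrombin, and kept <17% hydrolysis in 30 min. Timed aliquots were quenched with 12.5% H3PO4. The (28–37) product was quantified by C18 RP-HPLC against calibration curves, giving initial velocities. These were fit to V = Vmax/(1 + Km/[S]), and kcat came from thrombin concentration. Runs were in triplicate.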

[3] = biological target: human recombinant thrombin W60dA (Homo sapiens, UniProt P00734, W413A); assay: HPLC-based kinetic assay of FXIII AP hydrolysis, W60dA thrombin; conditions: W60dA IIa, pH 7.4, 25 °C, average of at least three independent experiments ± SEM
How it was run: as §1

[4] = biological target: human recombinant thrombin W215A/E217A (WE) (Homo sapiens, UniProt P00734, E592A/W590A); assay: HPLC-based kinetic assay of FXIII AP hydrolysis, W215A/E217A
How it was run: as §1

[5] = biological target: human recombinant thrombin I174A (Homo sapiens, UniProt P00734, I542A); assay: HPLC-based kinetic assay of FXIII AP hydrolysis, I174A thrombin
How it was run: as §1

[6] = biological target: human recombinant thrombin W215A (Homo sapiens, UniProt P00734, W590A); assay: HPLC-based kinetic assay of FXIII AP hydrolysis, W215A thrombin
How it was run: as §1

[7] = L99A IIa, HPLC assay, pH 7.4, 25 °C, average of at least three independent experiments ± SEM, SEM
[8] = WE (W215A/E217A) IIa, HPLC assay, pH 7.4, 25 °C, average of at least three independent experiments ± SEM, SEM
[9] = I174A IIa, HPLC assay, pH 7.4, 25 °C, average of at least three independent experiments ± SEM, SEM
[10] = W215A IIa, HPLC assay, pH 7.4, 25 °C, average of at least three independent experiments ± SEM, SEM

Question: How did the kcat/Km ([1]; L99A IIa, HPLC assay, pH 7.4, 25 °C, average of at least three independent experiments ± SEM) turn out when “Ac-TVELQGWVPRGVNL-NH2 [FXIII (28–41) W34 AP]” was run?
Answer: The kcat/Km was 3200 ± 490 M⁻¹ s⁻¹.

Question: What about the Km [1, 7] of the same substance?
Answer: The Km was 719 ± 97 µM.

Question: What about the kcat [1, 7] of the same substance?
Answer: The kcat was 2.3 ± 0.17 s⁻¹.

Question: What about the “fold decrease in kcat relative to WT thrombin” value ([1]; L99A thrombin, current work) of the same substance?
Answer: The value was 3 fold.

Question: What about the kcat/Km [2] of the same substance?
Answer: Its kcat/Km is 12000 ± 1200 M⁻¹ s⁻¹.

Question: What about the Km ([2]; SEM) of the same substance?
Answer: Its Km is 637 ± 56 µM.

Question: And the kcat ([2]; SEM)?
Answer: Its kcat is 7.62 ± 0.3 s⁻¹.

Question: And the kcat/Km [3]?
Answer: Its kcat/Km is 1200 ± 120 M⁻¹ s⁻¹.

Question: What about the Km ([3]; SEM) of the same substance?
Answer: Its Km is 976 ± 89 µM.

Question: And the kcat ([3]; SEM)?
Answer: The kcat was 1.21 ± 0.05 s⁻¹.

Question: And the kcat/Km ([4]; WE (W215A/E217A) IIa, HPLC assay, pH 7.4, 25 °C, average of at least three independent experiments ± SEM)?
Answer: The kcat/Km was 270 ± 35 M⁻¹ s⁻¹.

Question: And the Km [4, 8]?
Answer: Its Km is 1280 ± 161 µM.

Question: What about the kcat [4, 8] of the same substance?
Answer: Its kcat is 0.35 ± 0.03 s⁻¹.

Question: What about the “fold decrease in Km over WT thrombin” value ([4]; WE thrombin, current work) of the same substance?
Answer: The value was 2 fold.

Question: What about the kcat/Km ([5]; I174A IIa, HPLC assay, pH 7.4, 25 °C, average of at least three independent experiments ± SEM) of the same substance?
Answer: Its kcat/Km is 54000 ± 5500 M⁻¹ s⁻¹.

Question: And the Km [5, 9]?
Answer: Its Km is 256 ± 24 µM.

Question: And the kcat [5, 9]?
Answer: Its kcat is 13.9 ± 0.52 s⁻¹.

Question: What about the “fold increase in kcat relative to WT thrombin” value ([5]; I174A thrombin, current work) of the same substance?
Answer: Its value is 2 fold.

Question: What about the “fold increase in kcat/Km relative to WT thrombin” value ([5]; I174A thrombin, current work) of the same substance?
Answer: Its value is 4.5 fold.

Question: What about the kcat/Km ([6]; W215A IIa, HPLC assay, pH 7.4, 25 °C, average of at least three independent experiments ± SEM) of the same substance?
Answer: Its kcat/Km is 5600 ± 340 M⁻¹ s⁻¹.

Question: What about the Km [6, 10] of the same substance?
Answer: The Km was 1030 ± 57 µM.

Question: What about the kcat [6, 10] of the same substance?
Answer: The kcat was 5.76 ± 0.14 s⁻¹.

Question: And the “fold decrease in Km over WT thrombin” value ([6]; W215A thrombin, current work)?
Answer: Its value is 2 fold.
